Results taken from ChEMBL document CHEMBL1125634, “Triazolobenzo- and triazolothienodiazepines as potent antagonists of platelet activating factor” (J Med Chem, 1991).
The source made the active and inactive calls. The rule behind the calls is not given here.

Test system: Cavia porcellus
Experiment: Inhibitory activity at 0.03 mg/kg was determined against PAF-induced bronchoconstriction in guinea pig
Type: functional
Conditions: not given
Procedure, shortened: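 Duration-of-action test: single 0.03 mg/kg oral dose given 24 h before iv PAF challenge (1 µg/kg) in ventilated, paralysed guinea pigs. Percent inhibition of the tracheal pressure rise versus vehicle controls. Values are means ± SEM.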

Question: Which inhibition in vivo at 0.03 mg/kg does the source give for Cc1nnc2n1-c1sc(C#CCn3c4c(c5ccccc53)CCCCC4)cc1C(c1ccccc1Cl)=NC2 here?
Answer: 8%

Question: Which inhibition in vivo at 0.03 mg/kg does the source give for Cc1nnc2n1-c1sc(C#CCN3C(=O)Cn4ccc5c(Cl)ccc3c54)cc1C(c1ccccc1Cl)=NC2 here?
Answer: 0%

Question: For Cc1nnc2n1-c1sc(C#CCn3c4c(c5ccccc53)CCCC4)cc1C(c1ccccc1Cl)=NC2, which inhibition in vivo at 0.03 mg/kg is on record?
Answer: 75%

Question: With Cc1nnc2n1-c1sc(C#CCN3Cc4cccc5cccc(c45)C3=O)cc1C(c1ccccc1Cl)=NC2 as the compound, how does the inhibition in vivo at 0.03 mg/kg read?
Answer: 60%

Question: For Cc1nnc2n1-c1sc(C#CCn3c(=O)c4ccccc4c4ccccc43)cc1C(c1ccccc1Cl)=NC2, which inhibition in vivo at 0.03 mg/kg is on record?
Answer: 75%

Test system: Cavia porcellus
Experiment: Inhibition of PAF-induced bronchoconstriction in guinea pig after oral administration after two-hour pretreatment time; No significant inhibition at 1 mg/kg
Type: functional, organism-based
Parameters: dose 1 mg/kg
Conditions: not given

Question: For Cc1nnc2n1-c1sc(I)cc1C(c1cc([N+](=O)[O-])ccc1Cl)=NC2, which ID50 is on record?
Answer: inactive

Question: For Cc1nnc2n1-c1sc(I)cc1C(c1ccccc1Cl)=NC2, which ID50 is on record?
Answer: inactive

Question: With Cc1nnc2n1-c1sc(C#CCn3c(=O)c4ccccc4c4ccccc43)cc1C(c1ccccc1Cl)NC2=O (configuration not stated) as the compound, how does the ID50 read?
Answer: inactive

Question: Which ID50 does the source give for Cc1nnc2n1-c1sc(I)cc1C(c1ccccc1Cl)=NC2C (configuration not stated) here?
Answer: inactive

Question: For Cc1nnc2n1-c1sc(C#CCN3C(=O)CCc4ccccc43)cc1C(c1cc([N+](=O)[O-])ccc1Cl)=NC2, which ID50 is on record?
Answer: inactive

Target: not listed separately
Experiment: PAF-antagonist activity determined in dog platelets by PAF-binding assay
Conditions: not given

Question: With CCCCC/C(=C\C=C\C(=O)N[C@H](C)CCCc1cccnc1)c1ccc(OC)cc1 as the compound, how does the IC50 read?
Answer: 0.04 µM

Test system: Cavia porcellus
Experiment: Inhibition of PAF-induced bronchoconstriction in guinea pig after oral administration after two-hour pretreatment time
Type: functional
Conditions: read-out: ID50 (the source's name)
Procedure, shortened: (§1)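 Guinea pigs dosed orally with drug or vehicle 2 h before iv PAF challenge (1 µg/kg, maximal constrictory dose). Propranolol given 5 min before PAF, succinylcholine (1.2 mg/kg iv) to stop breathing, animals ventilated. Read-out is tracheal pressure change, averaged over 3 control and 3 treated animals.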

Question: For Cc1nnc2n1-c1ccc(C#CCN3C(=O)c4ccccc4C3=O)cc1C(c1ccccc1F)=NC2, which ED50 is on record?
Answer: 0.5 mg/kg

Question: For Cc1nnc2n1-c1sc(C#CCn3c(=O)n(C)c(=O)c4ccccc43)cc1C(c1ccccc1Cl)=NC2, which ED50 is on record?
Answer: 0.02 mg/kg

Question: For O=c1c2ccccc2c2ccccc2n1CC#Cc1cc2c(s1)-n1c(CO)nnc1CN=C2c1ccccc1Cl, which ED50 is on record?
Answer: 0.3 mg/kg

Question: For COc1cc2c(cc1OC)C(=O)N(CC#Cc1cc3c(s1)-n1c(C)nnc1CN=C3c1ccccc1Cl)CC2, which ED50 is on record?
Answer: 0.05 mg/kg

Question: For Cc1nnc2n1-c1sc(C#CCC34CCCc5cccc(c53)NC4=O)cc1C(c1ccccc1Cl)=NC2 (configuration not stated), which ED50 is on record?
Answer: 0.3 mg/kg

Question: With Cc1nnc2n1-c1sc(C#CCOc3cccnc3)cc1C(c1ccccc1Cl)=NC2 as the compound, how does the ED50 read?
Answer: 0.2 mg/kg

Question: For Cc1nnc2n1-c1sc(C#CCN3C(=O)CCc4cc(Cl)cc(Cl)c43)cc1C(c1ccccc1Cl)=NC2, which ED50 is on record?
Answer: 0.02 mg/kg

Question: Which ED50 does the source give for Cc1nnc2n1-c1sc(C#CCn3c(=O)n(-c4ccccc4)c4ccccc43)cc1C(c1ccccc1Cl)=NC2 here?
Answer: 0.02 mg/kg

Question: For Cc1nnc2n1-c1sc(C#CCn3c(=O)c4ccccc4c4ccccc43)cc1C(c1ccccc1Cl)=NC2C (configuration not stated), which ED50 is on record?
Answer: 0.03 mg/kg

Question: Which ED50 does the source give for Cc1nnc2n1-c1sc(C#CCn3c4c(c5cc(Cl)ccc53)CCCCC4)cc1C(c1ccccc1Cl)=NC2 here?
Answer: 0.3 mg/kg

Question: Which ED50 does the source give for Cc1nnc2n1-c1sc(C#CCn3c(=O)n(C)c4ccccc43)cc1C(c1ccccc1Cl)=NC2 here?
Answer: 0.04 mg/kg

Question: Which ED50 does the source give for Cc1nnc2n1-c1sc(C#CCN3C(=O)COc4cc(F)ccc43)cc1C(c1ccccc1Cl)=NC2 here?
Answer: 0.02 mg/kg

Question: With Cc1nnc2n1-c1sc(C#CCN3C(=O)NCc4ccccc43)cc1C(c1ccccc1Cl)=NC2 as the compound, how does the ED50 read?
Answer: 0.05 mg/kg

Question: With Cc1nnc2n1-c1sc(C#CCn3c4c(c5ccccc53)CCCCC4)cc1C(c1ccccc1Cl)=NC2 as the compound, how does the ED50 read?
Answer: 0.004 mg/kg

Question: Which ED50 does the source give for Cc1nnc2n1-c1sc(C#CCN3C(=O)c4cccc5cccc(c45)C3=O)cc1C(c1ccccc1Cl)=NC2 here?
Answer: 0.03 mg/kg

Question: Which ED50 does the source give for C=C=Cn1c(=O)n(CC#Cc2cc3c(s2)-n2c(C)nnc2CN=C3c2ccccc2Cl)c2ccccc21 here?
Answer: 0.03 mg/kg

Question: With Cc1nnc2n1-c1sc(C#CCN3C(=O)Cn4ccc5c(Cl)ccc3c54)cc1C(c1ccccc1Cl)=NC2 as the compound, how does the ED50 read?
Answer: 0.003 mg/kg

Question: Which ED50 does the source give for Cc1nnc2n1-c1sc(C#CCN3C(=O)COc4ccccc43)cc1C(c1ccccc1Cl)=NC2 here?
Answer: 0.02 mg/kg

Question: With Cc1nnc2n1-c1sc(C#CCn3c4ccccc4c(=O)c4ccccc43)cc1C(c1ccccc1Cl)=NC2 as the compound, how does the ED50 read?
Answer: 0.02 mg/kg

Question: For Cc1nnc2n1-c1sc(C#CCN3C(=O)c4cccc5cccc3c45)cc1C(c1ccccc1Cl)=NC2, which ED50 is on record?
Answer: 0.04 mg/kg

Question: With Cc1nnc2n1-c1sc(C#CCn3c(=O)n(CCN(C)C)c4ccccc43)cc1C(c1ccccc1Cl)=NC2 as the compound, how does the ED50 read?
Answer: 0.2 mg/kg

Question: For Cc1nnc2n1-c1sc(C#CCn3cnc4ccccc43)cc1C(c1ccccc1Cl)=NC2, which ED50 is on record?
Answer: 0.1 mg/kg

Question: For Cc1nnc2n1-c1sc(C#CCn3c(=O)c4cc(Cl)ccc4c4ccc(Cl)cc43)cc1C(c1ccccc1Cl)=NC2, which ED50 is on record?
Answer: 0.03 mg/kg

Question: Which ED50 does the source give for Cc1nnc2n1-c1sc(C#CCN3C(=O)COc4ccc(Cl)cc43)cc1C(c1ccccc1Cl)=NC2 here?
Answer: 0.05 mg/kg

Question: With Cc1nnc2n1-c1ccc(C#CCN3C(=O)CCc4ccccc43)cc1C(c1ccccc1F)=NC2 as the compound, how does the ED50 read?
Answer: 0.4 mg/kg

Question: With Cc1nnc2n1-c1sc(C#CCn3c4ccccc4c4ccccc43)cc1C(c1ccccc1Cl)=NC2 as the compound, how does the ED50 read?
Answer: 0.02 mg/kg

Question: Which ED50 does the source give for Cc1nnc2n1-c1ccc(C#CCN3C(=O)c4cccc5cccc(c45)C3=O)cc1C(c1ccccc1Cl)=NC2 here?
Answer: 0.6 mg/kg

Question: Which ED50 does the source give for Cc1nnc2n1-c1sc(C#CCN3CCc4ccccc4C3=O)cc1C(c1ccccc1Cl)=NC2 here?
Answer: 0.03 mg/kg

Question: For Cc1nnc2n1-c1ccc(C#CCN3C(=O)CSc4ccccc43)cc1C(c1ccccc1F)=NC2, which ED50 is on record?
Answer: 0.3 mg/kg

Question: With Cc1nnc2n1-c1sc(C#CCn3c(=O)ccc4ccccc43)cc1C(c1ccccc1Cl)=NC2 as the compound, how does the ED50 read?
Answer: 0.02 mg/kg

Question: With Cc1nnc2n1-c1sc(C#CCn3c4c(c5cc(Cl)ccc53)CCCC4)cc1C(c1ccccc1Cl)=NC2 as the compound, how does the ED50 read?
Answer: 0.04 mg/kg

Question: Which ED50 does the source give for Cc1nnc2n1-c1sc(C#CCN3C(=O)CCc4ccc(Cl)cc43)cc1C(c1ccccc1Cl)=NC2 here?
Answer: 0.1 mg/kg

Question: With Cc1nnc2n1-c1sc(C#CCn3c(=O)n(CCN(C)C)c(=O)c4ccccc43)cc1C(c1ccccc1Cl)=NC2 as the compound, how does the ED50 read?
Answer: 0.3 mg/kg

Question: With Cc1nnc2n1-c1sc(C#CCn3c(=O)c4ccccc4c4ccccc43)cc1C(c1ccccc1Cl)=NC2O (configuration not stated) as the compound, how does the ED50 read?
Answer: 0.07 mg/kg

Question: Which ED50 does the source give for Cc1nnc2n1-c1sc(C#CCn3ccc4ccccc4c3=O)cc1C(c1ccccc1Cl)=NC2 here?
Answer: 0.03 mg/kg

Question: Which ED50 does the source give for CCCCC/C(=C\C=C\C(=O)N[C@H](C)CCCc1cccnc1)c1ccc(OC)cc1 here?
Answer: 4 mg/kg

Question: For Cc1nnc2n1-c1sc(C#CCn3c(=O)c4ccccc4c(=O)c4ccccc43)cc1C(c1ccccc1Cl)=NC2, which ED50 is on record?
Answer: 0.03 mg/kg

Question: Which ED50 does the source give for Cc1nnc2n1-c1sc(CCC(=O)N3CCOCC3)cc1C(c1ccccc1Cl)=NC2 [APAFANT] here?
Answer: 1.2 mg/kg

Question: Which ED50 does the source give for Cc1nnc2n1-c1sc(C#CCOc3ccccc3)cc1C(c1ccccc1Cl)=NC2 here?
Answer: 0.1 mg/kg

Question: For Cc1nnc2n1-c1ccc(C#CCCN3C(=O)c4ccccc4C3=O)cc1C(c1ccccc1F)=NC2, which ED50 is on record?
Answer: 0.3 mg/kg

Question: For Cc1nnc2n1-c1sc(C#CCn3c(=O)c4ccccc4c4ccccc4c3=O)cc1C(c1ccccc1Cl)=NC2, which ED50 is on record?
Answer: 0.02 mg/kg

Question: Which ED50 does the source give for Cc1nnc2n1-c1sc(C#CCn3c(=O)c4ccccc4c4ccccc43)cc1C(c1ccccc1Cl)=NC2 here?
Answer: 0.01 mg/kg

Question: With Cc1nnc2n1-c1sc(C#CCn3c(O)nc4ccccc43)cc1C(c1ccccc1Cl)=NC2 as the compound, how does the ED50 read?
Answer: 0.2 mg/kg

Question: For Cc1nnc2n1-c1sc(C#CCN3C(=O)OCc4ccccc43)cc1C(c1ccccc1Cl)=NC2, which ED50 is on record?
Answer: 0.08 mg/kg

Question: With Cc1nnc2n1-c1sc(C#CCn3ncc4ccccc43)cc1C(c1ccccc1Cl)=NC2 as the compound, how does the ED50 read?
Answer: 0.02 mg/kg

Question: With Cc1nnc2n1-c1ccc(C#CCN3C(=O)CCc4ccccc43)cc1C(c1ccccc1F)=N[C@H]2C as the compound, how does the ED50 read?
Answer: 0.1 mg/kg

Question: Which ED50 does the source give for Cc1nnc2n1-c1sc(C#CCN3C(=O)CC(C)(C)c4ccccc43)cc1C(c1ccccc1Cl)=NC2 here?
Answer: 0.03 mg/kg

Test system: Cavia porcellus
Experiment: Compound was measured by using PAF-induced Bronchoconstriction assay in the guinea pig after administration orally after two-hour pretreatment time
Type: functional
Conditions: po, read-out: ID50 (the source's name)
Procedure, shortened: as §1

Question: Which ED50 does the source give for Cc1nnc2n1-c1sc(C#CCN3C(=O)CCc4ccccc43)cc1C(c1ccccc1Cl)=NC2 here?
Answer: 0.02 mg/kg

Test system: Cavia porcellus
Experiment: Inhibition of PAF-induced bronchoconstriction in the guinea pig after administration (1 mg/kg) intravenously at two-hourpretreatment time
Type: functional
Conditions: not given

Question: For CCc1nnc2n1-c1ccc(C#CCN3C(=O)c4ccccc4C3=O)cc1C(c1ccccc1F)=NC2, which Inhibition is on record?
Answer: 30%

Species: Canis familiaris
Experiment: PAF-antagonist activity in dog platelets by PAF-binding assay; No significant inhibition at 1000 nM
Type: functional, Canis lupus familiaris
Conditions: not given

Question: For Cc1nnc2n1-c1cc(C#CCN3C(=O)c4ccccc4C3=O)ccc1C(c1ccccc1F)=NC2, which IC50 is on record?
Answer: Not Active

Test system: Cavia porcellus
Experiment: Inhibition of PAF-induced bronchoconstriction in the guinea pig after intravenous administration after one-minute pretreatment time; No significant inhibition at 1 mg/kg
Type: functional, organism-based
Parameters: dose 1 mg/kg
Conditions: not given

Question: Which ID50 does the source give for Cc1nnc2n1-c1sc(C#CCn3c(=O)c4ccccc4c4ccccc43)cc1C(c1ccccc1Cl)NC2=O (configuration not stated) here?
Answer: inactive
